Most compounds without a hit are left out; they make up all but 1.6% or so of the library.
MBD2 DNA inh: inhibitors of MBD2 binding to methylated DNA, primary screen, biochemical, TR-FRET, DNA-binding domain, human | inhibition, % at 4.4 µM | MBD2 binding to methylated oligonucleotide | 370,000 tested, 0.31% active | Methyl-CpG-binding domain protein 2 (Homo sapiens), Q9UBB5; in the data active = inhibition above about 13%
UHRF1 MBD2 ctr: UHRF1 methylated DNA binding inhibitors, primary screen, counter-screen for MBD2 inhibitor project, biochemical, TR-FRET, human UHRF1, single concentration | E3 ubiquitin-protein ligase UHRF1 (Homo sapiens), Q96T88 | UHRF1 binding to methylated oligo | inhibition, % at 4.4 µM | 370,000 tested, 0.75% active; in the data active = inhibition above about 21%;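 note: UHRF1 SRA domain binding a hemimethylated CpG hairpin DNA probe; 0% = median of test compound wells and 100% = reference inhibitor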
TDP2 inh: human TDP2 enzyme inhibitors, primary screen, biochemical, epi absorbance, recombinant enzyme; Tyrosyl-DNA phosphodiesterase 2 (Homo sapiens), O95551; T5PNP hydrolysis, p-nitrophenol absorbance 415 nm; inhibition, % at 12.8 µM; 370,000 tested, 0.34% active;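 active = inhibition above the mean of all tested compounds plus 3 SD, set per campaign, cut at about 25% in these data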;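 note: 0% = DMSO with enzyme and 100% = buffer with substrate but no TDP2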
Target sequence (O95551 whole entry, looked up): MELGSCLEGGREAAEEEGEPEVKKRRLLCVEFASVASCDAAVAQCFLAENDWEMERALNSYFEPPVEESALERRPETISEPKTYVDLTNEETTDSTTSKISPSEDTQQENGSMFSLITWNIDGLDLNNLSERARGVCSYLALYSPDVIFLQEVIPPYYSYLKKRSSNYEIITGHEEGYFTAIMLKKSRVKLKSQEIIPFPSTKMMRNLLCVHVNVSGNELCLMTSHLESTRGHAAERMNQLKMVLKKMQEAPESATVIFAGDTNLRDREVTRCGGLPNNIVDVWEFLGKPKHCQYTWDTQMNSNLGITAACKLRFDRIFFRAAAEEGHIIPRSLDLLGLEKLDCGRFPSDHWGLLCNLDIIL
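System – recombinant human TDP2 · Amount – 120 nM TDP2 per well · Buffer or medium – Mg2+-containing Tris-HCl buffer, pH 7.5 · Reagent – T5PNP substrate, 5 mM · Dosing – 12.8 µM single point, 1% DMSO · Incubation – 2 h at 37 °C · Measured by – epi absorbance · Read-out basis – percent inhibition · Benchmarks – high control without enzyme, low control DMSO plus TDP2 · Repeats – singlicate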
LEDGF integ inh: blockers of LEDGF/p75-dependent integrase strand transfer – biochemical, TR-FRET, high throughput, primary screen. HIV-1 integrase (with human LEDGF/p75). TR-FRET IN-LEDGF/p75 DNA integration, Eu/Cy5. inhibition, % at 3.7 µM. 370,000 tested, 0.64% active. AID 743269, 2014;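 active = inhibition above the screen-wide mean plus 3 SD, cut at about 13% in these data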;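 note: signal is the Cy5 over europium emission ratio at 671 and 618 nm; 0% = plate median of compound wells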
The depositor's hits bear a star.

What do the screens show for `CCCCNCC(O)(c1ccc(Cl)cc1)c1ccc(Cl)cc1`?
MBD2 DNA inh: 2; UHRF1 MBD2 ctr: 57*; TDP2 inh: 3; LEDGF integ inh: -2

What do the screens show for `CN(c1ncc(C(F)(F)F)cc1Cl)N1C(=O)c2cccc([N+](=O)[O-])c2C1=O`?
MBD2 DNA inh: 1; UHRF1 MBD2 ctr: 23*; TDP2 inh: -14; LEDGF integ inh: 4

How did CC1CCCN(CCCNS(=O)(=O)c2cc3c(cc2Br)CCN3C(=O)C2CC2)C1 (stereo not drawn) do in these assays?
MBD2 DNA inh: 4; UHRF1 MBD2 ctr: 1; TDP2 inh: 7; LEDGF integ inh: 0

How did Oc1ccc(NCc2ccccc2OCc2ccccc2F)cc1 do in these assays?
MBD2 DNA inh: -2; UHRF1 MBD2 ctr: 0; TDP2 inh: 16; LEDGF integ inh: 5

What do the screens show for `COC(=O)c1ccc2nc(-c3ccco3)c(Cc3ccccc3OC)n2c1`?
MBD2 DNA inh: 16*; UHRF1 MBD2 ctr: 26*; TDP2 inh: 4; LEDGF integ inh: 9

What do the screens show for `CCOC(=O)CNS(=O)(=O)c1ccc(S(=O)(=O)N2CCCC2)cc1`?
MBD2 DNA inh: 2; UHRF1 MBD2 ctr: 4; TDP2 inh: 5; LEDGF integ inh: -1

What do the screens show for `O=C(O)c1cc(S(=O)(=O)Nc2ccc3oc(=O)sc3c2)ccc1O`?
MBD2 DNA inh: 1; UHRF1 MBD2 ctr: 2; TDP2 inh: 0; LEDGF integ inh: 16*

Results for CC(C)N(C(=O)[C@H]1C[C@H](CC(=O)NCCCN(C)C)C(=O)N2CCc3c([nH]c4cc(CCC(=O)N(C)C)ccc34)[C@]12C)C(C)C ?
MBD2 DNA inh: 5; UHRF1 MBD2 ctr: 21*; TDP2 inh: -10; LEDGF integ inh: 5

How did COc1ccccc1NS(=O)(=O)c1cccc(NC(=O)Nc2ccc(Cl)cc2)c1 do in these assays?
MBD2 DNA inh: 4; UHRF1 MBD2 ctr: 26*; TDP2 inh: -21; LEDGF integ inh: 5

Results for CC(=O)C1(C(=O)NCc2ccccc2)CC(c2ccccn2)=NO1 (stereo not drawn) ?
MBD2 DNA inh: 4; UHRF1 MBD2 ctr: 4; TDP2 inh: -10; LEDGF integ inh: -4

How did O=C(NC1CCCCN(Cc2ccc(Cl)cc2)C1=O)c1cccc2nsnc12 (stereo not drawn) do in these assays?
MBD2 DNA inh: -2; UHRF1 MBD2 ctr: -1; TDP2 inh: 5; LEDGF integ inh: -4

Results for Nc1ccc(Oc2ccc(N)c([N+](=O)[O-])c2)cc1[N+](=O)[O-] ?
MBD2 DNA inh: -8; UHRF1 MBD2 ctr: -3; TDP2 inh: -19; LEDGF integ inh: -2

What do the screens show for `CCN(CC(=O)NCc1ccc(F)cc1)C(=O)C(C)Oc1cccc(Cl)c1` (stereo not drawn)?
MBD2 DNA inh: 10; UHRF1 MBD2 ctr: 23*; TDP2 inh: 0; LEDGF integ inh: 0

How did CC(C)CC(C(=O)Nc1cccc(O)c1)N1C(=O)c2ccccc2C1=O (stereo not drawn) do in these assays?
MBD2 DNA inh: -3; UHRF1 MBD2 ctr: -2; TDP2 inh: 0; LEDGF integ inh: 0

What do the screens show for `CC(C)CNC(=O)C(=O)NC1CCCC1`?
MBD2 DNA inh: 5; UHRF1 MBD2 ctr: 21*; TDP2 inh: 1; LEDGF integ inh: 3

How did COc1ccc2c(c1)C(c1ccc(C)o1)=NNC(c1ccccc1)=N2 do in these assays?
MBD2 DNA inh: -4; UHRF1 MBD2 ctr: -3; TDP2 inh: 1; LEDGF integ inh: -5

What do the screens show for `Cc1ccc(-c2nnc3n2N=C(c2ccc(-c4ccccc4)cc2)CS3)cc1`?
MBD2 DNA inh: -1; UHRF1 MBD2 ctr: -3; TDP2 inh: -11; LEDGF integ inh: 5

What do the screens show for `Cc1ccc2c(c1)C(CS(=O)(=O)NCCc1ccccc1)NC2` (stereo not drawn)?
MBD2 DNA inh: -4; UHRF1 MBD2 ctr: -9; TDP2 inh: 5; LEDGF integ inh: 3

What do the screens show for `CCOC(=O)N[C@H](C(=O)N1CCC[C@H]1C(=O)NCc1ccccc1)C(C)C`?
MBD2 DNA inh: -2; UHRF1 MBD2 ctr: -3; TDP2 inh: 4; LEDGF integ inh: 6

What do the screens show for `Clc1ccc(/C=N/c2c(-c3ccco3)nc3ccccn23)cc1`?
MBD2 DNA inh: 2; UHRF1 MBD2 ctr: 4; TDP2 inh: 16; LEDGF integ inh: 12

What do the screens show for `Nc1[nH]c(C(=O)c2ccc(Br)cc2)c(-c2ccc(Br)cc2)c1C(=O)N1CCCCC1`?
MBD2 DNA inh: 4; UHRF1 MBD2 ctr: -1; TDP2 inh: -9; LEDGF integ inh: -1

What do the screens show for `CCOc1ccc(-n2nnc3c(=O)n(CC(=O)Nc4cc(C)on4)cnc32)cc1`?
MBD2 DNA inh: 1; UHRF1 MBD2 ctr: 0; TDP2 inh: 0; LEDGF integ inh: -1

Results for CCC[C@H]1[C@@H](OC(=O)NCc2cccs2)CC[C@@]23CCCN2C(=O)CCC[C@@H]13 ?
MBD2 DNA inh: 2; UHRF1 MBD2 ctr: 2; TDP2 inh: -11; LEDGF integ inh: 7

What do the screens show for `COc1cccc(NC(=O)CN(C)C(=O)CSCC(=O)Nc2ccc(C)cc2)c1`?
MBD2 DNA inh: 2; UHRF1 MBD2 ctr: 29*; TDP2 inh: 0; LEDGF integ inh: 0

What do the screens show for `O=C(N/N=C/c1ccc(OC(=O)c2ccccc2Cl)cc1)c1cc(O)cc(O)c1`?
MBD2 DNA inh: 12; UHRF1 MBD2 ctr: 37*; TDP2 inh: 13; LEDGF integ inh: 17*

What do the screens show for `CC(=O)c1cnc(-c2cccc(Cl)c2)s1`?
MBD2 DNA inh: 5; UHRF1 MBD2 ctr: 37*; TDP2 inh: 5; LEDGF integ inh: -2

How did Cc1cccc(CSC2=NCCN2C(=O)c2ccc(Br)o2)c1 do in these assays?
MBD2 DNA inh: -5; UHRF1 MBD2 ctr: 46*; TDP2 inh: 6; LEDGF integ inh: 2

How did COc1ccc(CNC(=O)C(C)OC(=O)CO/N=C(\C)c2ccc3c(c2)OCO3)cc1 (stereo not drawn) do in these assays?
MBD2 DNA inh: 0; UHRF1 MBD2 ctr: 0; TDP2 inh: 0; LEDGF integ inh: -2

How did COc1cc2c(cc1OC)C(C(=O)N(C)Cc1ccccc1)C(c1cccnc1)N(C)C2=O (stereo not drawn) do in these assays?
MBD2 DNA inh: 3; UHRF1 MBD2 ctr: 38*; TDP2 inh: -5; LEDGF integ inh: 3

Results for CC(C)N(C(N)=NC(=O)OCc1ccccc1)C(C)C ?
MBD2 DNA inh: -3; UHRF1 MBD2 ctr: 4; TDP2 inh: 9; LEDGF integ inh: 0

Screening results as filed in PubChem.
